Measurements published in ChEMBL document CHEMBL1152434, “Probing the fibrate binding specificity of rat liver fatty acid binding protein” (J Med Chem, 2009).
Active and inactive are the calls of the source. No cut-off for these calls is given here.

Legend:
[1] = biological target: T1, Fatty acid-binding protein, liver (Rattus norvegicus) (UniProt P02692); experiment: Binding affinity to rat recombinant L-FABP low affinity site expressed in Escherichia coli BL21(DE3) assessed as occupancy at a drug-protein molar ratio of 3:1 by NMR chemical shift perturbation method
T1 sequence (whole entry): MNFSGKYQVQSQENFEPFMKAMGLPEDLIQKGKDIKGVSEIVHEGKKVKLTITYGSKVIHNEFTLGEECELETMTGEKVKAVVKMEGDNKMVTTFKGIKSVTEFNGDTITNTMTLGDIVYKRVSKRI

[2] = biological target: T1, Fatty acid-binding protein, liver (Rattus norvegicus); experiment: Binding affinity to rat recombinant L-FABP high affinity site expressed in Escherichia coli BL21(DE3) assessed as occupancy at a drug-protein molar ratio of 3:1 by NMR chemical shift perturbation method
[3] = biological target: T2, Fatty acid-binding protein, liver (Rattus norvegicus, UniProt P02692); experiment: Binding affinity to rat recombinant L-FABP high affinity site expressed in Escherichia coli BL21(DE3) at 5 deg C by fluorimetric assay
T2 sequence (P02692 whole entry): T1 sequence (whole entry)
Summary of the method: (§1)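 Steady-state ANS displacement: the fluorescent cavity probe 1-anilino-8-naphthalene sulfonic acid is bound to recombinant rat L-FABP (15N/13C-labelled, purified from E. coli). Fibrates in DMSO are titrated directly into the protein. The fall in ANS fluorescence is plotted against free ligand. A two-site competition nonlinear fit gives EC50, converted to Ki for each site.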

[4] = biological target: T2, Fatty acid-binding protein, liver; experiment: Binding affinity to rat recombinant L-FABP high affinity site expressed in Escherichia coli BL21(DE3) at 42 deg C by fluorimetric assay; summary of the method: as §1
[5] = biological target: T2, Fatty acid-binding protein, liver; experiment: Binding affinity to rat recombinant L-FABP high affinity site expressed in Escherichia coli BL21(DE3) at 37 deg C by fluorimetric assay; summary of the method: as §1
[6] = biological target: T2, Fatty acid-binding protein, liver; experiment: Binding affinity to rat recombinant L-FABP high affinity site expressed in Escherichia coli BL21(DE3) at 30 deg C by fluorimetric assay; summary of the method: as §1
[7] = biological target: T2, Fatty acid-binding protein, liver; experiment: Binding affinity to rat recombinant L-FABP high affinity site expressed in Escherichia coli BL21(DE3) at 25 deg C by fluorimetric assay; summary of the method: as §1
[8] = biological target: T2, Fatty acid-binding protein, liver; experiment: Binding affinity to rat recombinant L-FABP high affinity site expressed in Escherichia coli BL21(DE3) at 20 deg C by fluorimetric assay; summary of the method: as §1
[9] = biological target: T2, Fatty acid-binding protein, liver; experiment: Binding affinity to rat recombinant L-FABP high affinity site expressed in Escherichia coli BL21(DE3) at 15 deg C by fluorimetric assay; summary of the method: as §1
[10] = biological target: T2, Fatty acid-binding protein, liver; experiment: Binding affinity to rat recombinant L-FABP high affinity site expressed in Escherichia coli BL21(DE3) at 10 deg C by fluorimetric assay; summary of the method: as §1
[11] = biological target: T2, Fatty acid-binding protein, liver; experiment: Binding affinity to rat recombinant L-FABP low affinity site expressed in Escherichia coli BL21(DE3) at 5 deg C by fluorimetric assay; summary of the method: as §1
[12] = biological target: T2, Fatty acid-binding protein, liver; experiment: Binding affinity to rat recombinant L-FABP low affinity site expressed in Escherichia coli BL21(DE3) at 42 deg C by fluorimetric assay; summary of the method: as §1
[13] = biological target: T2, Fatty acid-binding protein, liver; experiment: Binding affinity to rat recombinant L-FABP low affinity site expressed in Escherichia coli BL21(DE3) at 37 deg C by fluorimetric assay; summary of the method: as §1
[14] = biological target: T2, Fatty acid-binding protein, liver; experiment: Binding affinity to rat recombinant L-FABP low affinity site expressed in Escherichia coli BL21(DE3) at 30 deg C by fluorimetric assay; summary of the method: as §1
[15] = biological target: T2, Fatty acid-binding protein, liver; experiment: Binding affinity to rat recombinant L-FABP low affinity site expressed in Escherichia coli BL21(DE3) at 25 deg C by fluorimetric assay; summary of the method: as §1
[16] = biological target: T2, Fatty acid-binding protein, liver; experiment: Binding affinity to rat recombinant L-FABP low affinity site expressed in Escherichia coli BL21(DE3) at 20 deg C by fluorimetric assay; summary of the method: as §1
[17] = biological target: T2, Fatty acid-binding protein, liver; experiment: Binding affinity to rat recombinant L-FABP low affinity site expressed in Escherichia coli BL21(DE3) at 15 deg C by fluorimetric assay; summary of the method: as §1
[18] = biological target: T2, Fatty acid-binding protein, liver; experiment: Binding affinity to rat recombinant L-FABP low affinity site expressed in Escherichia coli BL21(DE3) at 10 deg C by fluorimetric assay; summary of the method: as §1

Row | Activity [1] | Activity [2] | Kd [3] | Kd [4] | Kd [5] | Kd [6] | Kd [7] | Kd [8] | Kd [9] | Kd [10] | Kd [11] | Kd [12] | Kd [13] | Kd [14] | Kd [15] | Kd [16] | Kd [17] | Kd [18] | Structure (SMILES)
1 | 85% | 100% | – | – | – | – | – | – | – | – | – | – | – | – | – | – | – | – | CC(C)(Oc1ccc(C2CC2(Cl)Cl)cc1)C(=O)O (stereo not given)
2 | 93% | inactive | – | – | – | – | – | – | – | – | – | – | – | – | – | – | – | – | CC(C)(Oc1ccc(CCNC(=O)c2ccc(Cl)cc2)cc1)C(=O)O
3 | 79% | 100% | – | – | – | – | – | – | – | – | – | – | – | – | – | – | – | – | Cc1ccc(C)c(OCCCC(C)(C)C(=O)O)c1
4 | inactive | 99% | 6000 nM | 12 µM | 11000 nM | 9600 nM | 8900 nM | 7800 nM | 7300 nM | 6700 nM | – | – | – | – | – | – | – | – | CCOC(=O)C(C)(C)Oc1ccc(Cl)cc1 [CLOFIBRATE]
5 | 100% | 100% | 18 nM | – | 62 nM | 41 nM | 32 nM | 27 nM | 24 nM | 23 nM | 0.13 µM | 0.36 µM | 0.32 µM | 0.27 µM | 0.25 µM | 0.2 µM | 0.16 µM | 0.15 µM | CC(C)OC(=O)C(C)(C)Oc1ccc(C(=O)c2ccc(Cl)cc2)cc1 [FENOFIBRATE]
6 | 96% | 100% | 94 nM | – | 420 nM | 360 nM | 340 nM | 220 nM | 160 nM | 100 nM | 18 µM | 29 µM | 28 µM | 27 µM | 24 µM | 23 µM | 20 µM | 19 µM | CC(C)(Oc1ccc(C(=O)c2ccc(Cl)cc2)cc1)C(=O)O [FENOFIBRIC ACID]
